# Laboratory results published in ChEMBL document CHEMBL4368873, “Novel O-methyl goniofufurone and 7-epi-goniofufurone derivatives: synthesis, in vitro cytotoxicity and SAR analysis” (Medchemcomm, 2018).
# Calls of active or inactive are those of the source. The calls are words filed in the database; no cut-off is given here.
# Legend:
# K562 [1] = test: Cytotoxicity against human K562 cells assessed as inhibition of cell growth after 72 hrs by MTT assay; format: functional, cell-based; details: K562, 72 h
# HL-60 = test: Cytotoxicity against human HL60 cells assessed as inhibition of cell growth after 72 hrs by MTT assay; format: functional, cell-based; details: HL-60, 72 h
# In short: (§1)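 Exponentially growing cells were exposed 72 h to compounds diluted from a 10 mM DMSO stock into serum-free medium. Growth was read by colorimetric MTT. Leukaemia/lymphoma lines (K562, HL-60, Jurkat, Raji) were grown in RPMI 1640; MCF-7, MDA-MB 231, HeLa, A549 and normal MRC-5 fibroblasts in DMEM; 37 °C, 5% CO2.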
# Jurkat = test: Cytotoxicity against human Jurkat cells assessed as inhibition of cell growth after 72 hrs by MTT assay; format: functional, cell-based; in short: as §1
# Raji = test: Cytotoxicity against human Raji cells assessed as inhibition of cell growth after 72 hrs by MTT assay; format: functional, cell-based
# MCF7 = test: Cytotoxicity against human MCF7 cells assessed as inhibition of cell growth after 72 hrs by MTT assay; format: functional, cell-based; details: MCF7, 72 h; in short: as §1
# MDA-MB-231 [2] = test: Cytotoxicity against human MDA-MB-231 cells assessed as inhibition of cell growth after 72 hrs by MTT assay; format: functional, cell-based; details: MDA-MB-231, 72 h
# HeLa = test: Cytotoxicity against human HeLa cells assessed as inhibition of cell growth after 72 hrs by MTT assay; format: functional, cell-based
# A549 [3] = test: Cytotoxicity against human A549 cells assessed as inhibition of cell growth after 72 hrs by MTT assay; format: functional, cell-based; details: A549, 72 h
# MRC5 = test: Cytotoxicity against human MRC5 cells assessed as inhibition of cell growth after 72 hrs by MTT assay; format: cell-based; details: MRC5, 72 h
# A549 [4] = test: Potency index, ratio of doxorubicin IC50 to test compound IC50 for human A549 cells; format: functional
# K562 [5] = test: Cell cycle arrest in human K562 cells assessed as accumulation at sub-G1 phase at IC50 after 72 hrs by propidium iodide staining based flow cytometry (reference value: 1.84%); format: functional
# K562 [6] = test: Cell cycle arrest in human K562 cells assessed as accumulation at G0/G1 phase at IC50 after 72 hrs by propidium iodide staining based flow cytometry (reference value: 47.51%); format: functional
# K562 [7] = test: Cell cycle arrest in human K562 cells assessed as accumulation at S phase at IC50 after 72 hrs by propidium iodide staining based flow cytometry (reference value: 26.52%); format: functional
# K562 [8] = test: Cell cycle arrest in human K562 cells assessed as accumulation at G2/M phase at IC50 after 72 hrs by propidium iodide staining based flow cytometry (reference value: 24.13%); format: functional
# K562 [9] = test: Induction of apoptosis in human K562 cells assessed as apoptotic cells at IC50 after 72 hrs by Annexin V-FITC/propidium iodide staining based flow cytometry relative to control; format: functional
# In short: (§2)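 K562 cells seeded at 5 × 10⁵ per well, treated 72 h at each compound's IC₅₀ level. Viability was checked by trypan blue exclusion. Viable cells were double-stained with Annexin V-FITC and propidium iodide and analysed by flow cytometry. Results are given as specific apoptosis or specific necrosis (%) relative to untreated cells.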
# K562 [10] = test: Induction of apoptosis in human K562 cells assessed as necrotic cells at IC50 after 72 hrs by Annexin V-FITC/propidium iodide staining based flow cytometry relative to control; format: functional; in short: as §2
# K562 [11] = test: Up regulation of Bcl-2 expression in human K562 cells at IC50 measured after 72 hrs by Western blot analysis; format: functional, cell-based
# K562 [12] = test: Up regulation of Bax expression in human K562 cells at IC50 measured after 72 hrs by Western blot analysis; format: functional, cell-based
# K562 [13] = test: Up regulation of Caspase-3 precursor expression in human K562 cells at IC50 measured after 72 hrs by Western blot analysis; format: functional, cell-based
# K562 [14] = test: Up regulation of cleaved PARP expression in human K562 cells at IC50 measured after 72 hrs by Western blot analysis; format: functional, cell-based
# K562 [15] = test: Cell cycle arrest in human K562 cells assessed as increase in accumulation at sub-G1 phase at IC50 after 72 hrs by propidium iodide staining based flow cytometry relative to control; format: functional
# K562 [16] = test: Up regulation of active Caspase-3 expression in human K562 cells at IC50 measured after 72 hrs by Western blot analysis; format: functional, cell-based
# K562 [17] = test: Down regulation of Bcl-2 expression in human K562 cells at IC50 measured after 72 hrs by Western blot analysis; format: functional, cell-based
# K562 [18] = test: Down regulation of Bax expression in human K562 cells at IC50 measured after 72 hrs by Western blot analysis; format: functional, cell-based
# MDA-MB-231 [19] = test: Potency index, ratio of doxorubicin IC50 to test compound IC50 for human MDA-MB-231 cells; format: functional
smiles,measurement,setting,value
CO[C@@H]1[C@H]2OC(=O)C[C@H]2O[C@@H]1C(=O)c1ccccc1,IC50,K562 [1],22.5 µM
same,IC50,HL-60,11.2 µM
same,IC50,Jurkat,8.97 µM
same,IC50,Raji,25.6 µM
same,IC50,MCF7,3.44 µM
same,IC50,MDA-MB-231 [2],41 µM
same,IC50,HeLa,6.39 µM
same,IC50,A549 [3],2.58 µM
same,IC50,MRC5,> 100 µM
same,Ratio IC50,A549 [4],2
same,Activity,K562 [5],1.33%
same,Activity,K562 [6],45.46%
same,Activity,K562 [7],23.68%
same,Activity,K562 [8],29.53%
same,Activity,K562 [9],2.1%
same,Activity,K562 [10],-0.59%
same,Activity,K562 [11],Active
same,Activity,K562 [12],Active
same,Activity,K562 [13],Active
same,Activity,K562 [14],Active
CO[C@@H]1[C@H]2OC(=O)C[C@H]2O[C@@H]1C(O)(c1ccccc1)c1ccccc1,IC50,K562 [1],28.7 µM
same,IC50,HL-60,2.36 µM
same,IC50,Jurkat,9.79 µM
same,IC50,Raji,18.9 µM
same,IC50,MCF7,11.4 µM
same,IC50,MDA-MB-231 [2],51 µM
same,IC50,HeLa,12.6 µM
same,IC50,A549 [3],15.1 µM
same,IC50,MRC5,> 100 µM
same,Activity,K562 [5],10.13%
same,Activity,K562 [6],43.35%
same,Activity,K562 [7],17.77%
same,Activity,K562 [8],28.75%
same,fold change (FC),K562 [15],5.5
same,Activity,K562 [9],33.41%
same,Activity,K562 [10],8.73%
same,Activity,K562 [11],Active
same,Activity,K562 [12],Active
same,Activity,K562 [13],Active
same,Activity,K562 [16],Active
same,Activity,K562 [14],Active
CO[C@@H]1[C@H]2OC(=O)C[C@H]2O[C@@H]1[C@@H](O)c1ccccc1,IC50,K562 [1],8.45 µM
same,IC50,HL-60,18.9 µM
same,IC50,Jurkat,15.5 µM
same,IC50,Raji,12.2 µM
same,IC50,MCF7,12.7 µM
same,IC50,MDA-MB-231 [2],35.2 µM
same,IC50,HeLa,11 µM
same,IC50,A549 [3],38.2 µM
same,IC50,MRC5,> 100 µM
same,Activity,K562 [5],28.67%
same,Activity,K562 [6],35.04%
same,Activity,K562 [7],15.08%
same,Activity,K562 [8],21.21%
same,fold change (FC),K562 [15],15.5
same,Activity,K562 [9],55.48%
same,Activity,K562 [10],2.57%
same,Activity,K562 [17],Active
same,Activity,K562 [18],Active
same,Activity,K562 [14],Active
CO[C@@H]1[C@H]2OC(=O)C[C@H]2O[C@@H]1[C@H](O)c1ccccc1,IC50,K562 [1],5.36 µM
same,IC50,HL-60,25 µM
same,IC50,Jurkat,24.9 µM
same,IC50,Raji,8.69 µM
same,IC50,MCF7,4.04 µM
same,IC50,MDA-MB-231 [2],28.6 µM
same,IC50,HeLa,8.63 µM
same,IC50,A549 [3],23.6 µM
same,IC50,MRC5,> 100 µM
same,Activity,K562 [5],1.82%
same,Activity,K562 [6],47.34%
same,Activity,K562 [7],26.52%
same,Activity,K562 [8],24.32%
same,Activity,K562 [9],2.69%
same,Activity,K562 [10],-0.54%
same,Activity,K562 [17],Active
same,Activity,K562 [12],Active
same,Activity,K562 [14],Active
CO[C@@H]1[C@H]2OC(=O)C[C@H]2O[C@@H]1[C@H](OC)c1ccccc1,IC50,K562 [1],14.7 µM
same,IC50,HL-60,2.21 µM
same,IC50,Jurkat,2.36 µM
same,IC50,Raji,12.4 µM
same,IC50,MCF7,> 100 µM
same,IC50,MDA-MB-231 [2],1.36 µM
same,IC50,HeLa,56.4 µM
same,IC50,A549 [3],26.3 µM
same,IC50,MRC5,> 100 µM
same,Activity,K562 [5],6.36%
same,Activity,K562 [6],44.86%
same,Activity,K562 [7],20.48%
same,Activity,K562 [8],28.3%
same,fold change (FC),K562 [15],3.5
same,Activity,K562 [9],4.32%
same,Activity,K562 [10],0.11%
same,Activity,K562 [11],Active
same,Activity,K562 [12],Active
same,Activity,K562 [13],Active
same,Activity,K562 [16],Active
same,Activity,K562 [14],Active
CO[C@H](c1ccccc1)[C@H]1O[C@@H]2CC(=O)O[C@@H]2[C@H]1O,IC50,K562 [1],7.95 µM
same,IC50,HL-60,2.96 µM
same,IC50,Jurkat,15.6 µM
same,IC50,Raji,15.6 µM
same,IC50,MCF7,> 100 µM
same,IC50,MDA-MB-231 [2],0.064 µM
same,IC50,HeLa,5.64 µM
same,IC50,A549 [3],2.64 µM
same,IC50,MRC5,> 100 µM
same,Ratio IC50,MDA-MB-231 [19],1.5
same,Ratio IC50,A549 [4],2
same,Activity,K562 [5],2.4%
same,Activity,K562 [6],52.09%
same,Activity,K562 [7],20.61%
same,Activity,K562 [8],24.89%
same,Activity,K562 [9],-0.27%
same,Activity,K562 [10],-0.5%
same,Activity,K562 [17],Active
same,Activity,K562 [18],Active
same,Activity,K562 [14],Active
CO[C@@H]1[C@H]2OC(=O)C[C@H]2O[C@@H]1[C@@H](OC)c1ccccc1,IC50,K562 [1],9.24 µM
same,IC50,HL-60,4.36 µM
same,IC50,Jurkat,1.69 µM
same,IC50,Raji,10.5 µM
same,IC50,MCF7,> 100 µM
same,IC50,MDA-MB-231 [2],2.65 µM
same,IC50,HeLa,89.3 µM
same,IC50,A549 [3],25.1 µM
same,IC50,MRC5,87.6 µM
same,Activity,K562 [5],2.4%
same,Activity,K562 [6],48.59%
same,Activity,K562 [7],22.66%
same,Activity,K562 [8],26.35%
same,Activity,K562 [9],1.7%
same,Activity,K562 [10],-0.44%
same,Activity,K562 [11],Active
same,Activity,K562 [12],Active
same,Activity,K562 [13],Active
same,Activity,K562 [14],Active
O=C1C[C@H]2O[C@H]([C@H](O)c3ccccc3)[C@H](O)[C@H]2O1,IC50,HL-60,> 100 µM
same,IC50,MDA-MB-231 [2],75.3 µM
same,IC50,MRC5,> 100 µM
same,Activity,K562 [5],2.16%
same,Activity,K562 [6],52.47%
same,Activity,K562 [7],21.03%
same,Activity,K562 [8],24.34%
same,Activity,K562 [9],-0.36%
same,Activity,K562 [10],-0.31%
same,Activity,K562 [11],Active
same,Activity,K562 [12],Active
same,Activity,K562 [14],Active
CO[C@@H](c1ccccc1)[C@H]1O[C@@H]2CC(=O)O[C@@H]2[C@H]1O,IC50,K562 [1],11.5 µM
same,IC50,HL-60,1.63 µM
same,IC50,Jurkat,12.6 µM
same,IC50,Raji,21.1 µM
same,IC50,MCF7,> 100 µM
same,IC50,MDA-MB-231 [2],0.13 µM
same,IC50,HeLa,8.46 µM
same,IC50,A549 [3],5.31 µM
same,IC50,MRC5,> 100 µM
same,Activity,K562 [5],6.03%
same,Activity,K562 [6],53.39%
same,Activity,K562 [7],19.68%
same,Activity,K562 [8],20.9%
same,fold change (FC),K562 [15],3
same,Activity,K562 [9],11.17%
same,Activity,K562 [10],0.55%
same,Activity,K562 [17],Active
same,Activity,K562 [18],Active
same,Activity,K562 [14],Active
